Test results from ChEMBL document CHEMBL3526062, “Role of human UDP-glucuronosyltransferases in the biotransformation of the triazoloacridinone and imidazoacridinone antitumor agents C-1305 and C-1311: highly selective substrates for UGT1A10” (Drug Metab Dispos, 2012).

What was measured:
[1] = Drug metabolism in human liver microsomes assessed as glucuronidation after 60 mins by Michaelis-Menten equation in presence of 3 mM UDP-GlcUA; assay type: ADME
How it was run: (§1)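 Recombinant UGT membrane protein (5 μg; His-tagged UGT1A levels normalized by anti-His Western blot) or single-donor microsomes (20 μg) incubated with substrate 5–1000 μM and 3 mM UDP-GlcUA in […] pH 7.4, 5 mM MgCl2, 5 mM saccharolactone, 2% DMSO, 60 min, 37°C. Ethanol stop, centrifuged, HPLC-UV. Initial velocities fitted to Michaelis-Menten, Hill or substrate-inhibition models; three determinations.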

[2] = target: T1, UDP-glucuronosyltransferase 1A9 (Homo sapiens, UniProt O60656); test: Inhibition of human recombinant UGT1A9 activity expressed in baculovirus-infected Sf9 cells; assay type: ADME
T1 sequence (O60656 whole entry): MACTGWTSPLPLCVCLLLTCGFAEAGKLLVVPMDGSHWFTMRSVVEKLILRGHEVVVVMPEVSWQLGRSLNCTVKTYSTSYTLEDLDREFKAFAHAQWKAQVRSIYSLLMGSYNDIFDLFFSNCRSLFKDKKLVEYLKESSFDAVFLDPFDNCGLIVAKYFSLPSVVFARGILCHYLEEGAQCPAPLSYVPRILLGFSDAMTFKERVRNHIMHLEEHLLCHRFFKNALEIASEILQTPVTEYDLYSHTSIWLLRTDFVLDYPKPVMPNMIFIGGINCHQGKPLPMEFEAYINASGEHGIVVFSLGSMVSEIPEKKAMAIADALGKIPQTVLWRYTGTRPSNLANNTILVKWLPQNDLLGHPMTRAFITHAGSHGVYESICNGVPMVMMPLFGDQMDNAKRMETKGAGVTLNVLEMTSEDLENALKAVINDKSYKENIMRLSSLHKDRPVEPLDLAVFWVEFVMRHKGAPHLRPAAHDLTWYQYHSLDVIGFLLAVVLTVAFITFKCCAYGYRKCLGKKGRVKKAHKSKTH

[3] = Drug metabolism in human intestinal microsomes assessed as ratio of Vmax to Km for glucuronidation per mg of protein after 60 mins by Michaelis-Menten equation in presence of 3 mM UDP-GlcUA; assay type: ADME, Intestine, Microsome; settings: 1 h; how it was run: as §1
[4] = Drug metabolism in human jejunum microsomes assessed as glucuronidation activity at 0.1 mM for 60 mins in presence of 3 mM UDP-GlcUA; assay type: ADME; settings: 1 h, 100 µM
How it was run: (§2)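 Microsomes from single donors (20 μg protein) incubated with 0.1 mM substrate and 3 mM UDP-GlcUA for 60 min at 37°C in Tris-HCl pH 7.4 buffer with 5 mM MgCl2, 5 mM saccharolactone and 2% DMSO. Glucuronide measured by HPLC; donor data summarized as box-and-whisker plots.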

[5] = target: T2, UDP-glucuronosyltransferase 1A8 (Homo sapiens, UniProt Q9HAW9); test: Activity of human recombinant UGT1A8 expressed in baculovirus-infected Sf9 cells assessed as glucuronidation activity per mg of protein at 100 to 200 uM after 60 mins in presence of 3 mM UDP-GlcUA; assay type: ADME; settings: sf9, 1 h
T2 sequence (Q9HAW9 whole entry): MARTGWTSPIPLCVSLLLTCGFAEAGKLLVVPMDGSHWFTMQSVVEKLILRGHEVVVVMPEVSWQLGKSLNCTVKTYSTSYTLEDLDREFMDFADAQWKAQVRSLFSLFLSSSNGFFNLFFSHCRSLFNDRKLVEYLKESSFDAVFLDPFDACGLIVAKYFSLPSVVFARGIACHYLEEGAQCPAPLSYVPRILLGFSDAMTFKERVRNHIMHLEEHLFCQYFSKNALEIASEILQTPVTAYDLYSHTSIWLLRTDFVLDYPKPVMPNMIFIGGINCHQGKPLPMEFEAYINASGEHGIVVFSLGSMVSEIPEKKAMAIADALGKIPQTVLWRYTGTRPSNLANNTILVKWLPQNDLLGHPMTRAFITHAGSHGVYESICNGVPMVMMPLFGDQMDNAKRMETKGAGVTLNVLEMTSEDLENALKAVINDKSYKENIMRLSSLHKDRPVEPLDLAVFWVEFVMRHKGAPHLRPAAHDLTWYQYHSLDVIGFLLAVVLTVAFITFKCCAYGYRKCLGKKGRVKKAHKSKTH
How it was run: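 Screening: 5 μg recombinant UGT protein (His-tag levels normalized) in Tris-HCl pH 7.4, 5 mM MgCl2, 5 mM saccharolactone, 2% DMSO to permeabilize membranes. Substrate at 100 or 200 μM, added in water. Started with 3 mM UDP-GlcUA, 60 min at 37°C, stopped with ethanol, then centrifuged. Glucuronide quantified by reversed-phase C18 HPLC against the substrate response; triplicates.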

[6] = Drug metabolism in human colon microsomes assessed as glucuronidation activity at 0.1 mM for 60 mins in presence of 3 mM UDP-GlcUA; assay type: ADME, microsome; settings: 1 h, 100 µM; how it was run: as §2
Liver microsome [7] = test: Drug metabolism in human liver microsomes assessed as glucuronidation per mg of protein after 60 mins by Michaelis-Menten equation in presence of 3 mM UDP-GlcUA; assay type: ADME; settings: 1 h; how it was run: as §1
Liver microsome [8] = test: Drug metabolism in human liver microsomes assessed as ratio of Vmax to Km for glucuronidation per mg of protein after 60 mins by Michaelis-Menten equation in presence of 3 mM UDP-GlcUA; assay type: ADME; settings: 1 h; how it was run: as §1
[9] = Drug metabolism in human small intestine microsomes assessed as glucuronidation activity at 0.1 mM for 60 mins in presence of 3 mM UDP-GlcUA; assay type: ADME; settings: 1 h, 100 µM; how it was run: as §2
[10] = target: T3, UDP-glucuronosyltransferase 1A10 (Homo sapiens, UniProt Q9HAW8); test: Activity of human recombinant UGT1A10 expressed in baculovirus-infected Sf9 cells assessed as metabolite formation at 200 uM after 60 mins by HPLC analysis; assay type: ADME; settings: sf9, 1 h
T3 sequence (Q9HAW8 whole entry): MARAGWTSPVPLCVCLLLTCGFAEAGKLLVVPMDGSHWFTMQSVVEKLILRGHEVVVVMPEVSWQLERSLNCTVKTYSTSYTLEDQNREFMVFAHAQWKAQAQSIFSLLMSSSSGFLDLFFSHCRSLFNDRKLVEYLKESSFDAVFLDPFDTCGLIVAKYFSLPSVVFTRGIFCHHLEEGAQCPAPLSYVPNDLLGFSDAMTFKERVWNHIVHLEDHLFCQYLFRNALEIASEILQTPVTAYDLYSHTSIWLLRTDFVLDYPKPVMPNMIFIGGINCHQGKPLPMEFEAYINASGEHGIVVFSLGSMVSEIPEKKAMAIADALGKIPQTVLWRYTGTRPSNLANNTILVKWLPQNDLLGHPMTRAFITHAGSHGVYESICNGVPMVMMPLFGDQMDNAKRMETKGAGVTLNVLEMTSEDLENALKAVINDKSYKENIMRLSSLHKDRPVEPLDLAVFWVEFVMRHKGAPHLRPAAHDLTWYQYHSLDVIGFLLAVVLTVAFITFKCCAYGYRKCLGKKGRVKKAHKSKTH
How it was run: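 Protein (5 μg UGT1A10 or microsomal) incubated with 0.2 mM substrate and 3 mM UDP-GlcUA, 60 min. HPLC on C18 at 25°C with a 15–80% methanol gradient in 0.05 M ammonium formate pH 3.4 at 1 ml/min. ESI positive-ion MS and UV/Vis spectra taken from the peaks. Glucuronide confirmed by 60 min further treatment with 1000 U E. coli β-glucuronidase.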

Structure (SMILES) | Km at 1 h [1] [µM] | Ki [2] [µM] | Vmax/Km [3] [µL/min] | Drug metabolism [4] | Drug metabolism [5] [nmol/min/mg] | Drug metabolism [6] | Vmax (Liver microsome [7]) [nmol/min/mg] | Vmax/Km (Liver microsome [8]) [µL/min] | Drug metabolism [9] | Drug metabolism [10]
CN(C)CCCNc1ccc2nnn3c4ccc(O)cc4c(=O)c1c23 | 71.3 | 1650 | 5.4 | metabolite_detected | 0.2 | metabolite_detected | 0.386 | 5.4 | metabolite_detected | metabolite_detected
CCN(CC)CCNc1ccc2ncn3c4ccc(O)cc4c(=O)c1c23 [C-1311] | 39.3 | 958 | 5.2 | metabolite_detected | 0.2 | metabolite_detected | 0.156 | 4 | metabolite_detected | metabolite_detected
